This note sets out measurements from ChEMBL document CHEMBL5154945, “Discovery and Optimization of Pyrrolopyrimidine Derivatives as Selective Disruptors of the Perinucleolar Compartment, a Marker of Tumor Progression toward Metastasis” (J Med Chem, 2022).

Calls of active or inactive are those of the source. No cut-off for these calls is given here. A value given as a limit tells only on which side of the number the result lay.

Data set [1] relates to PC-3M. Put plainly: Anticancer activity in human PC-3M cells expressing PTB/GFP fusion protein assessed as perinucleolar compartment disassembly and measured after 24 hrs by Hoechst 33342 staining based microscopic method. The conditions noted are these: read-out: IC50. Type of data set: functional, cell-based. In outline: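 Imaged by high-content microscopy. Nuclei with PNC spots ≥3 and >0 scored positive. PNC prevalence % = PNC-positive nuclei/total nuclei ×100, normalized to DMSO (0% activity) and 0% PNC (−100%). IC50 from concentration-response.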

Data set [2] is described as follows: Permeability of the compound at pH 7.4 incubated for 30 mins by UV plate reader based PAMPA assay. The conditions noted are these: pampa, pH 7.4, 0.5 h. For orientation: PAMPA measures passive passage across an artificial lipid membrane.
Data set [3] can be described thus: Microsomal stability in CD1 mouse liver microsomes assessed as half life measured upto 60 mins in presence of NADPH by LC-MS analysis. The conditions noted are these: mouse, microsomes, 1 h.
In data set [4] the test system is PC-3M. Put plainly: Antiproliferative activity against human PC-3M cells expressing PTB/GFP fusion protein assessed as cell growth inhibition and measured every four hrs for 130 hrs by IncuCyte zoom live cell analysis. It counts as functional, cell-based. In a few lines: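 PC3M-PTB1-GFP cells in DMEM/10% FBS, seeded at 1.25×10^4 cells/ml and left overnight at 37 °C, 5% CO2. Compound added to give 11 final concentrations, 10 nM to 20 μM. Brightfield images taken every 4 h for about 130 h; percent confluence measured.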

A word on the IC50: it is the midpoint of a concentration-inhibition curve. Turning to `N=c1c2c(-c3ccccc3)cn(Cc3ccccc3)c2ncn1C1CCOCC1`, the IC50 with PC-3M [1] is over 20 µM. Besides, the permeability in data set [2] is recorded as 1729 10^-6 cm/s. In addition, the t1/2 in data set [3] was found to be 5.2 min. The outcome with PC-3M [4] was Active.
